From publication PMC10527432 (Cell, 2023)
“Also recorded” adds a separate entry of the source. Where two headings read alike, the source gives them in different places.

Assays:
[1] = test system: synthetic α-Syn aggregates and Aβ fibrils; details: cited from earlier work
α-Syn PFFs = α-Syn PFFs (Homo sapiens, UniProt P37840); assay: Fibril binding assay; details: fluorescence, 0.08 μM fibrils, 5 μM compound
Outline: (§1)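 In the fluorescence screen, test compound (5 μM) in 50 mM Tris-HCl, 50 mM NaCl, pH 7.4 was added to fibrils or monomers (0.08 μM) in triplicate wells. Fluorescence was read at each compound's own excitation/emission wavelengths. α-Syn fibrils were commercial, dissolved to 1 mg/ml in PBS. Tau PFFs were assembled from 3 mg/mL protein with 12.5 μM heparin for 7 days at 37 °C with shaking; mixed 3R-4R fibrils used 0N3R and 2N4R at 1.5 mg/ml each.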

Aβ PFFs = Aβ PFFs (Homo sapiens, UniProt P05067); assay: Fibril binding assay; details: fluorescence; 0.08 μM fibrils, 5 μM compound
Aβ PFFs, sequence (P05067 672-713 limits assumed): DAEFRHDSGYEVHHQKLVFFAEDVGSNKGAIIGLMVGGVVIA

Tau PFFs = Tau PFFs (Homo sapiens, UniProt P10636); assay: Fibril binding assay; details: fluorescence; 0.08 μM fibrils, 5 μM compound; regardless of 3R or 4R Tau
Tau PFFs, sequence (P10636 1-441 isoform P10636-8): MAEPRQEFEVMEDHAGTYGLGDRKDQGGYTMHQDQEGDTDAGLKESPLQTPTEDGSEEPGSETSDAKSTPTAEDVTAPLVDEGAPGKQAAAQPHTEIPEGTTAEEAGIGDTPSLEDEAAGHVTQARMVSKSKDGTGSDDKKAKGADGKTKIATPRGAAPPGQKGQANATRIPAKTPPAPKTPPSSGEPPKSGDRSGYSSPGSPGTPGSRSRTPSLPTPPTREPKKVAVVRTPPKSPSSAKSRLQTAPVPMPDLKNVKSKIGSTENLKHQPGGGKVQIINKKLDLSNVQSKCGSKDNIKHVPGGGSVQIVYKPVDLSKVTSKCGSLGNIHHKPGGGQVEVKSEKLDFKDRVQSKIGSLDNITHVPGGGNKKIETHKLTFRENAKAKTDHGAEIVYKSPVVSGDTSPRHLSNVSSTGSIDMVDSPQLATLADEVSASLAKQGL
Outline: as §1

[2] = target: α-Syn deposits in PD/DLB brain homogenates (Homo sapiens, UniProt P37840); format: binding
Outline: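 Brain lysates from 4 control and 4 patient cases were normalized for aggregate levels by pS129 western blot. Homogenates (0.2 mg/ml) were incubated with [18F]-labelled test compound (5–900 nM) for 1 h at 37 °C in 50 mM Tris-HCl, 50 mM NaCl, 0.5% sodium ascorbate, pH 7.4. Samples were then filtered, washed twice and counted by scintillation.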

[3] = target: aggregated α-Syn in PD/DLB patients (Homo sapiens, UniProt P37840); assay: Saturation binding assay with insoluble α-Syn fraction from PD/DLB brain
Outline: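 Insoluble α-Syn was extracted from frozen PD and DLB brain in 50 mM Tris-HCl pH 7.4, 800 mM NaCl, 10 mM NaF, 5 mM EDTA at 100,000 × g. Pellets were re-extracted with buffer containing 1% Triton X-100, then 1% Triton X-100 plus 30% sucrose. A final 1% sarkosyl step ran overnight, followed by a 100,000 × g spin.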

[4] = target: aggregated α-Syn in PD brains (Homo sapiens, UniProt P37840); assay: In vitro competition assay against [3H]BF-227 in postmortem PD brain tissue; format: binding; details: read-out: Ki against [3H]BF227; postmortem PD brain tissue homogenate
Outline: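 Postmortem PD brain homogenate (α-Syn aggregates, no other amyloid) was used at a final 100 μg tissue/mL in PBS/0.1% BSA, pH 7.0. Unlabeled test compound (0.1–1000 nM; 0.25% DMSO final) was combined with [3H]BF-227 solution (~2 nM). 100% inhibition was defined by displacement with 1 μM unlabeled compound. Each concentration was run in triplicate, giving Ki.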

[5] = In vivo pharmacokinetics study in mice, i.v.; details: i.v. 5 mg/kg
Outline: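 Male ICR mice received 5 mg/kg i.v. Test compound was measured in plasma and brain homogenates at successive time points, with 3 mice per time point. Brain/plasma ratios, plasma half-life and clearance were derived; data are mean ± SD.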

Toxicology test in mice = format: in vivo; details: C57BL/6 mice
[6] = test system: α-Syn aggregates in primary neurons; assay: Fluorescence staining of primary neurons containing α-Syn aggregates; format: cell-based, rat; details: AAV-α-Syn + α-Syn PFFs, fluorescence microscopy
Outline: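 Primary embryonic rat neurons were cultured at 37 °C in 5% CO2 and infected with AAV-α-Syn at DIV7. At DIV12 they received sonicated α-Syn PFFs at 100 ng/ml final, with monomer as control. Test compound was then added and binding to the intracellular aggregates was assessed by fluorescence microscopy.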

[7] = target: α-Syn deposits in mouse brain sections (Homo sapiens, UniProt P37840, A53T); assay: Staining of mouse brain sections containing α-Syn deposits; details: SN of AAV-α-Syn A53T-injected mice
[8] = test system: α-Syn deposits in mouse brain sections; assay: as above; details: SNCA transgenic mice treated with rotenone
Aβ plaques or NFTs = assay: Counter-staining of mouse brain sections; details: Tau P301S, 5xFAD, 3xTg mice
Outline: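 Cortical slices from 14-month-old 3xTg, 6-month-old Tau P301S and 12-month-old 5xFAD mice were fixed and incubated with primary antibodies for 12 h at 4 °C. Alexa Fluor-conjugated secondary antibodies were applied for 3 h at room temperature, with DAPI (1 μg/ml) nuclear counterstain. Slices were imaged by confocal microscopy.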

[9] = target: α-Syn pathology in DLB and MSA patient brain (Homo sapiens, UniProt P37840); assay: Staining of DLB and MSA patient brain sections; details: DLB and MSA patients
Aβ plaques or NFTs in AD = assay: Counter-staining of AD patient brain sections; set-up: species or system human; details: AD patients
α-Syn aggregates = α-Syn aggregates (Homo sapiens, UniProt P37840, A53T); assay: Ex vivo staining after i.v. F0502B in AAV-α-Syn A53T mice; set-up: species or system mouse; details: 2 mg/kg i.v., 2 h
Outline: (§2)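 Eight-month-old mice received test compound at 2 mg/kg via the tail vein, and brain sections were prepared 2 h later. Sections were stained with anti-Aβ, anti-p-Tau (AT8), anti-p-α-Syn S129 and ThS, and co-localization was assessed. Cortex was examined for 5xFAD, 3xTg and Tau P301S mice. SN was examined for mice given unilateral stereotaxic AAV9-α-Syn A53T into SN at 3 months.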

Aβ or Tau aggregates = assay: Ex vivo staining after i.v. F0502B in 5xFAD, 3xTg, Tau P301S mice; set-up: species or system mouse; details: 2 mg/kg i.v., 2 h
Outline: as §2

α-Syn fibrils = α-Syn fibrils (Homo sapiens, UniProt P37840); assay: [18F]-F0502B saturation binding assay with α-Syn PFFs; details: read-out: KD, α-Syn fibrils, 1 μM PFFs
Outline: (§3)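 PFFs (1 μM) were incubated with [18F]-labelled test compound (5–900 nM) for 1 h at 37 °C in 30 mM Tris-HCl pH 7.4, 0.1% BSA, 0.5% sodium ascorbate. Nonspecific binding was defined with 2 μM unlabeled compound. Samples were filtered, washed twice and counted by scintillation, in duplicate. Kd and Bmax were obtained by nonlinear fit to Y = Bmax*X/(X+Kd).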

Aβ1–42 fibrils = Aβ1–42 fibrils (Homo sapiens, UniProt P05067); assay: [18F]-F0502B saturation binding assay with Aβ PFFs; details: read-out: KD, Aβ fibrils, 1 μM PFFs
Aβ1–42 fibrils, sequence (P05067 672-713 limits assumed): as the sequence (P05067 672-713 limits assumed) above
Outline: as §3

Tau fibrils = Tau fibrils (Homo sapiens, UniProt P10636); assay: [18F]-F0502B saturation binding assay with Tau PFFs; details: read-out: KD, Tau fibrils, 1 μM PFFs
Tau fibrils, sequence (P10636 1-441 isoform P10636-8): as the sequence (P10636 1-441 isoform P10636-8) above
Outline: as §3

[10] = target: Aβ fibrils in AD patients (Homo sapiens, UniProt P05067); assay: Saturation binding assay with insoluble Aβ fraction from AD brain
Aβ fibrils in AD patients, sequence (P05067 672-711 limits assumed): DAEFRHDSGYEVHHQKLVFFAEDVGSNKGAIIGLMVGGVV
Outline: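 Insoluble Aβ was extracted from AD gray matter by homogenization in 0.32 M sucrose, mesh sieving, and centrifugation in 1 M sucrose. This was followed by collagenase/dispase (2 mg/ml) digestion for 16 h at 37 °C and a discontinuous 1.05–1.8 M sucrose gradient.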

[11] = target: Tau fibrils in AD patients (Homo sapiens, UniProt P10636); assay: Saturation binding assay with insoluble Tau fraction from AD brain
Tau fibrils in AD patients, sequence (P10636 623-708 limits assumed): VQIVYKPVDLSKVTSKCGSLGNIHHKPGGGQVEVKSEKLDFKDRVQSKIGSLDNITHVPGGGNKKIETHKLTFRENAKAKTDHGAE
Outline: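 Insoluble Tau was extracted from AD brain in 10 mM Tris-HCl pH 7.4, 0.8 M NaCl, 1 mM EGTA, 10% sucrose. Sequential centrifugations up to 100,000 × g were performed at 4 °C. The pellet was resuspended in 20 mM Tris-HCl pH 7.4, 100 mM NaCl and run over a Superose 6 column.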

[12] = target: LBs in human brain sections (Homo sapiens, UniProt P37840); assay: Autoradiography with human brain slices; format: binding; details: PD versus AD patients; 4 nM tracer
Outline: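 Post-mortem human brain slices, stored at −20 °C, were preincubated in PBS + 0.1% BSA (pH 7.4) to reach room temperature. They were then incubated with [18F]-labelled tracer at room temperature for 30 min, rinsed in cold buffer and once in distilled water, and dried. Slices were exposed to imaging plates for 3 h before development.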

[13] = target: α-Syn aggregates in macaque brain (Homo sapiens, UniProt P37840, A53T); assay: PET imaging in non-human primate PD models; format: in vivo, rhesus macaques; details: macaques injected with AAV-α-Syn A53T
[14] = test system: α-Syn aggregates in macaque brain; assay: PET imaging in non-human primate PD models; format: in vivo, rhesus macaques; details: control macaques
α-Syn aggregation = details: cited from earlier work

Compound: CN(C)c1ncc(/C=C/c2nc3ccc(OCCF)cc3o2)s1 [BF-227]
- binding to α-Syn aggregates and Aβ fibrils in vitro [1]: binds to both synthetic α-Syn aggregates and Aβ fibrils in vitro

Compound: Cc1cc2nc(/C=C/c3ccc(O)c(Br)c3)sc2cc1N(C)CCOCCF [F0502B]
- binding selectivity toward α-Syn PFFs versus Aβ and Tau PFFs (α-Syn PFFs; counter screening): stronger binding affinity with α-Syn PFFs than with Aβ and Tau PFFs
- binding activities toward α-Syn PFFs (α-Syn PFFs; ThT positive control): specifically bound α-Syn fibrils
- binding to Aβ fibrils (Aβ PFFs): poorly bound
- binding to Tau fibrils (Tau PFFs): poorly bound
- Kd ([2]; read-out: KD for α-Syn deposits in PD brains, PD brains): 4.26 to 7.32 nM
- Kd ([2]; read-out: Kd, DLB brain homogenates, unfractionated human DLB brain homogenates): 9.79 nM
- Kd ([2]; read-out: Kd, PD brain homogenates, unfractionated human PD brain homogenates): 4.26 nM
- Kd ([3]; read-out: KD, aggregated α-Syn in DLB patients, DLB): 6.23 nM
- Kd ([3]; read-out: KD, aggregated α-Syn in PD patients, PD): 3.68 nM
- Ki [4]: 3.4 nM
- Cl rate [5]: approximately 33.6 L/h/kg
- plasma half-life t1/2 [5]: 6.9 min
- brain versus plasma (B/P) ratio ([5]; 1 min): 0.106
- brain versus plasma (B/P) ratio ([5]; 1 h): 13.37
- effect on complete cell count or liver/renal functions (Toxicology test in mice): did not alter complete cell count or liver/renal functions
- signals in neurons with α-Syn aggregates [6]: specific association of F0502B with α-Syn aggregates
- staining of α-Syn deposits in mouse brain sections [7]: specific association of F0502B with α-Syn aggregates
- staining of α-Syn inclusions [8]: stained the α-Syn inclusions that were positive for p-S129 and 5G4
- staining of Aβ plaques or NFTs in mouse brain sections (Aβ plaques or NFTs): but not Aβ plaques or NFTs; also recorded: weakly associated with Aβ aggregates
- staining of α-Syn pathology in patient brain slides [9]: specific association of F0502B with α-Syn aggregates
- staining of Aβ plaques or NFTs in AD brains (Aβ plaques or NFTs in AD): but not Aβ plaques or NFTs
- ex vivo staining of α-Syn aggregates after i.v. injection (α-Syn aggregates): selectively stains α-Syn aggregates
- ex vivo staining of Aβ or Tau aggregates after i.v. injection (Aβ or Tau aggregates): not Aβ or Tau aggregates

Compound: Cc1cc2nc(/C=C/c3ccc(O)c(Br)c3)sc2cc1N(C)CCOCCF [[^18F]-F0502B]
- Kd (α-Syn fibrils): 11 nM
- Kd (Aβ1–42 fibrils): 109 nM
- Kd (Tau fibrils): 120 nM
- Kd ([10]; read-out: KD, Aβ fibrils in AD patients): 108 nM
- Kd ([11]; read-out: KD, Tau fibrils in AD patients): 151 nM

Compound: Cc1cc2nc(/C=C/c3ccc(O)c(Br)c3)sc2cc1N(C)CCOCC[18F] [[^18F]-F0502B]
- specific binding in PD/AD/healthy control tissues ([2]; total and nonspecific binding curves, frontal cortex): only specific binding with PD tissues but not AD or control tissues
- Bmax, aggregated α-Syn in DLB patients ([3]; DLB): 12.30 fmol/nmol
- Bmax, aggregated α-Syn in PD patients ([3]; PD): 14.95 fmol/nmol
- Bmax, Aβ fibrils in AD patients [10]: 2.34 fmol/nmol
- Bmax, Tau fibrils in AD patients [11]: 1.14 fmol/nmol
- autoradiographic binding to human brain sections [12]: selectively associated with LBs in brain sections from PD but not AD patients
- PET signal in brain [13]: demonstrable signals in the striatal regions
- PET signal in brain [14]: devoid of radiotracer retention

Compound: Oc1ccc(-c2cc(-c3cccc(Br)c3)n[nH]2)cc1O [anle138c]
- inhibition of α-Syn aggregation (α-Syn aggregation): complete the inhibition of α-Syn aggregation; also recorded: strong inhibition of α-Syn aggregation

Compound: thioflavin-S [ThS, reference compound]
- staining of α-Syn deposits in mouse brain sections [7]: stained all of these aggregates
- staining of Aβ plaques or NFTs in mouse brain sections (Aβ plaques or NFTs): stained all of these aggregates
